The results in this text go back to ChEMBL document CHEMBL2384923, “Design, synthesis and antimicrobial activities evaluation of Schiff base derived from secnidazole derivatives as potential FabH inhibitors” (Bioorg Med Chem, 2013).

In one test the test system is Staphylococcus aureus. Put plainly: Antimicrobial activity against Staphylococcus aureus ATCC 6538 after 24 hrs by two fold serial dilution method. It is filed as functional. The settings on record: ATCC 6538, 24 h. The procedure, abridged:
(§1)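 Tested per NCCLS by two-fold serial dilution in nutrient broth. The inoculum came from 24 h cultures on nutrient agar at 37 ± 1 °C and was adjusted with sterile saline to 1 ×10^4-105 CFU. […] Tubes were incubated at 37 ± 1 °C, and MIC was read visually after 24 h. Kanamycin and DDCP served as standards.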

In another test the test system is Bacillus subtilis. Put plainly: Antimicrobial activity against Bacillus subtilis ATCC 530 after 24 hrs by two fold serial dilution method. It is filed as functional. The settings on record: ATCC 530, 24 h. An outline of the steps:
as §1

A further test deals with Pseudomonas aeruginosa. Briefly: Antimicrobial activity against Pseudomonas aeruginosa ATCC 27853 after 24 hrs by two fold serial dilution method. The class given is functional. To be noted: ATCC 27853, 24 h. An outline of the steps:
as §1

Test [1] is described as follows: Inhibition of Escherichia coli N-terminal His-tagged full length FabH expressed in Escherichia coli BL21 (DE3) using [3H]acetyl-CoA as substrate assessed as incorporation of [3H] signal into product after 25 mins by liquid scintillation counting analysis. An outline of the steps:
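His-tagged FabH was purified on Ni-NTA. Holo-ACP was made from apo-ACP with ACPS and CoA. The 20 µL reaction held pH 7.0 sodium phosphate (20 mM), 0.5 mM DTT, 0.25 mM MgCl₂, 2.5 µM holo-ACP and 1 nM FabH, preincubated 1 min. The reaction started with a 2 µL mix of 25 µM acetyl-CoA and 0.75 µCi [³H]acetyl-CoA and ran 25 min. It was stopped with ice-cold TCA, and the washed pellet was counted. Inhibitors were added from DMSO stock, ≤2% DMSO final, and IC50 was determined.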

The next test relates to Escherichia coli. Briefly: Antimicrobial activity against Escherichia coli ATCC 25922 after 24 hrs by two fold serial dilution method. It is filed as functional. To be noted: ATCC 25922, 24 h. The procedure, abridged: as §1

≈ marks a conversion by molar mass, not a printed value.

Turning to `COc1ccc(/C=N/NC(=O)Cn2c([N+](=O)[O-])cnc2C)cc1`, the MIC against Staphylococcus aureus stood at 12.5 µg/mL (≈ 39.4 µM); in the test with Bacillus subtilis it was 6.25 µg/mL (≈ 19.7 µM); against Pseudomonas aeruginosa it was 6.25 µg/mL (≈ 19.7 µM); in the test with Escherichia coli, 6.25 µg/mL (≈ 19.7 µM). The IC50 in test [1] is 4.5 µM.

Turning to `Cc1ncc([N+](=O)[O-])n1CC(=O)N/N=C/c1ccc([N+](=O)[O-])cc1`, the MIC in the test with Staphylococcus aureus was 25 µg/mL (≈ 75.2 µM); with Bacillus subtilis, 50 µg/mL (≈ 150 µM); with Pseudomonas aeruginosa, 25 µg/mL (≈ 75.2 µM); with Escherichia coli, 25 µg/mL (≈ 75.2 µM).

On to `Cc1ncc([N+](=O)[O-])n1CC(=O)N/N=C/c1ccc(O)cc1`, for which the MIC in the test with Staphylococcus aureus was more than 100 µg/mL; in the test on Bacillus subtilis, more than 100 µg/mL; in the test on Pseudomonas aeruginosa it was more than 100 µg/mL; in the test with Escherichia coli, 50 µg/mL (≈ 165 µM).

As to `Cc1ccc(/C=N/NC(=O)Cn2c([N+](=O)[O-])cnc2C)cc1`, the MIC against Staphylococcus aureus was 12.5 µg/mL (≈ 41.5 µM); with Bacillus subtilis it was 25 µg/mL (≈ 83 µM); in the test with Pseudomonas aeruginosa, 6.25 µg/mL (≈ 20.7 µM); in the test with Escherichia coli it was 6.25 µg/mL (≈ 20.7 µM). In test [1], the IC50 is 6.2 µM.

Turning to `Cc1ncc([N+](=O)[O-])n1CC(=O)N/N=C/c1ccc(N(C)C)cc1`, the MIC in the test on Staphylococcus aureus is 25 µg/mL (≈ 75.7 µM); against Bacillus subtilis, 12.5 µg/mL (≈ 37.8 µM); against Pseudomonas aeruginosa, 12.5 µg/mL (≈ 37.8 µM); in the test on Escherichia coli it was 12.5 µg/mL (≈ 37.8 µM). Moreover, the IC50 in test [1] came out at 15.9 µM.

Take `Cc1ncc([N+](=O)[O-])n1CC(=O)N/N=C/c1cccc(F)c1`: the MIC in the test on Staphylococcus aureus was determined as 25 µg/mL (≈ 81.9 µM); with Bacillus subtilis, 25 µg/mL (≈ 81.9 µM); against Pseudomonas aeruginosa, 50 µg/mL (≈ 164 µM); in the test with Escherichia coli, 50 µg/mL (≈ 164 µM).

For `Cc1ncc([N+](=O)[O-])n1CC(=O)N/N=C/c1cccc(Br)c1`, the MIC was more than 100 µg/mL with Staphylococcus aureus, more than 100 µg/mL against Bacillus subtilis, 50 µg/mL (≈ 137 µM) in the test on Pseudomonas aeruginosa and 25 µg/mL (≈ 68.3 µM) with Escherichia coli.

Consider `Cc1ncc([N+](=O)[O-])n1CC(=O)N/N=C/c1cccc(Cl)c1`, for which the MIC was 50 µg/mL (≈ 155 µM) with Staphylococcus aureus, 50 µg/mL (≈ 155 µM) with Bacillus subtilis, 50 µg/mL (≈ 155 µM) against Pseudomonas aeruginosa and 25 µg/mL (≈ 77.7 µM) with Escherichia coli.

Consider `Cc1ncc([N+](=O)[O-])n1CC(=O)N/N=C/c1cccc([N+](=O)[O-])c1`, for which the MIC was 50 µg/mL (≈ 150 µM) against Staphylococcus aureus, more than 100 µg/mL in the test with Bacillus subtilis, 50 µg/mL (≈ 150 µM) against Pseudomonas aeruginosa and 25 µg/mL (≈ 75.2 µM) in the test with Escherichia coli.

Take `COc1cccc(/C=N/NC(=O)Cn2c([N+](=O)[O-])cnc2C)c1`: the MIC against Staphylococcus aureus was 25 µg/mL (≈ 78.8 µM); with Bacillus subtilis, 50 µg/mL (≈ 158 µM); with Pseudomonas aeruginosa, 50 µg/mL (≈ 158 µM); in the test on Escherichia coli, 25 µg/mL (≈ 78.8 µM).

Regarding `Cc1ncc([N+](=O)[O-])n1CC(=O)N/N=C/c1ccccc1Cl`, the MIC against Staphylococcus aureus was 50 µg/mL (≈ 155 µM); against Bacillus subtilis it was 50 µg/mL (≈ 155 µM); with Pseudomonas aeruginosa, more than 100 µg/mL; in the test on Escherichia coli, more than 100 µg/mL.

Consider `Cc1ncc([N+](=O)[O-])n1CC(=O)N/N=C/c1ccccc1F`, for which the MIC with Staphylococcus aureus, against Bacillus subtilis, in the test with Pseudomonas aeruginosa and against Escherichia coli was more than 100 µg/mL in each case. Moreover, the IC50 in test [1] was 47.5 µM.

`Cc1ncc([N+](=O)[O-])n1CC(=O)N/N=C/c1ccccc1[N+](=O)[O-]`: the MIC in the test with Staphylococcus aureus was determined as 12.5 µg/mL (≈ 37.6 µM); in the test with Bacillus subtilis, 12.5 µg/mL (≈ 37.6 µM); against Pseudomonas aeruginosa, 25 µg/mL (≈ 75.2 µM); against Escherichia coli it was 25 µg/mL (≈ 75.2 µM). In test [1], the IC50 is 19.8 µM.

`COc1ccccc1/C=N/NC(=O)Cn1c([N+](=O)[O-])cnc1C`: the MIC against Staphylococcus aureus is more than 100 µg/mL; in the test on Bacillus subtilis, more than 100 µg/mL; against Pseudomonas aeruginosa, 50 µg/mL (≈ 158 µM); in the test with Escherichia coli it was 50 µg/mL (≈ 158 µM). Moreover, in test [1], the IC50 was 42.4 µM.

Consider `Cc1ncc([N+](=O)[O-])n1CC(=O)N/N=C/c1ccc(F)cc1F`, for which the MIC against Staphylococcus aureus came to 25 µg/mL (≈ 77.3 µM); in the test on Bacillus subtilis, 50 µg/mL (≈ 155 µM); in the test on Pseudomonas aeruginosa it was 50 µg/mL (≈ 155 µM); against Escherichia coli, 50 µg/mL (≈ 155 µM).

As for `COc1ccc(/C=N/NC(=O)Cn2c([N+](=O)[O-])cnc2C)cc1OC`, the MIC against Staphylococcus aureus was 12.5 µg/mL (≈ 36 µM); in the test on Bacillus subtilis it was 25 µg/mL (≈ 72 µM); with Pseudomonas aeruginosa, 12.5 µg/mL (≈ 36 µM); against Escherichia coli, 12.5 µg/mL (≈ 36 µM). In addition, the IC50 in test [1] is 8.8 µM.

Take `Cc1cc(/C=N/NC(=O)Cn2c([N+](=O)[O-])cnc2C)cc(C)c1C`: the MIC in the test with Staphylococcus aureus came to 3.13 µg/mL (≈ 9.5 µM); in the test on Bacillus subtilis, 3.13 µg/mL (≈ 9.5 µM); in the test on Pseudomonas aeruginosa, 6.25 µg/mL (≈ 19 µM); with Escherichia coli, 3.13 µg/mL (≈ 9.5 µM). Also, in test [1], the IC50 was 2.3 µM.

For `Cc1ncc([N+](=O)[O-])n1CC(=O)N/N=C/c1ccc(Cl)cc1`, the MIC in the test with Staphylococcus aureus is more than 100 µg/mL; in the test with Bacillus subtilis it was more than 100 µg/mL; in the test on Pseudomonas aeruginosa, 50 µg/mL (≈ 155 µM); in the test on Escherichia coli it was 50 µg/mL (≈ 155 µM).

As to `Cc1ncc([N+](=O)[O-])n1CC(=O)N/N=C/c1ccc(Br)cc1`, the MIC against Staphylococcus aureus amounted to 25 µg/mL (≈ 68.3 µM); in the test with Bacillus subtilis, 25 µg/mL (≈ 68.3 µM); against Pseudomonas aeruginosa, 12.5 µg/mL (≈ 34.1 µM); against Escherichia coli it was 25 µg/mL (≈ 68.3 µM).

Regarding `Cc1ncc([N+](=O)[O-])n1CC(=O)N/N=C/c1ccc(F)cc1`, the MIC in the test with Staphylococcus aureus, against Bacillus subtilis, against Pseudomonas aeruginosa and against Escherichia coli was more than 100 µg/mL throughout. In test [1], the IC50 came to 58.3 µM.

Consider `NC[C@H]1O[C@H](O[C@H]2[C@H](O)[C@@H](O[C@H]3O[C@H](CO)[C@@H](O)[C@H](N)[C@H]3O)[C@H](N)C[C@@H]2N)[C@H](O)[C@@H](O)[C@@H]1O` [KANAMYCIN], for which the MIC amounted to 1.56 µg/mL (≈ 3.22 µM) in the test on Staphylococcus aureus, 1.56 µg/mL (≈ 3.22 µM) in the test on Bacillus subtilis, 3.13 µg/mL (≈ 6.46 µM) with Pseudomonas aeruginosa and 3.13 µg/mL (≈ 6.46 µM) in the test with Escherichia coli.

A word on the MIC: it is the least concentration at which growth counts as inhibited. High values mean weaker potency, low ones greater potency. A word on the IC50: it is the concentration needed to halve the response being measured.
